In PMC11541586 (Communications Biology, 2024):
pEC50: −log10 of the molar value.

How the values were obtained:
human LPA1 L278A mutant = human LPA1 L278A mutant (Homo sapiens, UniProt Q92633, L278A); assay: NanoBiT-G-protein dissociation assay, LPA1 L278A mutant; type: cell-based
Method in brief: (§1)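 Human LPA1 (N-terminal FLAG-tagged, wild type or point mutant) is co-transfected into HEK293T cells with LgBiT-Gαi1, untagged Gβ1 and SmBiT-Gγ2 C68S. After 1 d, cells are resuspended in HBSS with 0.01% fatty-acid-free BSA and loaded with coelenterazine for 2 h.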

FFAR4 = target: T1, FFAR4 (Homo sapiens, UniProt Q5NUL3); assay: NanoBiT-G-protein dissociation assay for FFAR4; type: cell-based; conditions: FFAR4 (b17 prints FFARs)
T1 sequence (Q5NUL3 1-361): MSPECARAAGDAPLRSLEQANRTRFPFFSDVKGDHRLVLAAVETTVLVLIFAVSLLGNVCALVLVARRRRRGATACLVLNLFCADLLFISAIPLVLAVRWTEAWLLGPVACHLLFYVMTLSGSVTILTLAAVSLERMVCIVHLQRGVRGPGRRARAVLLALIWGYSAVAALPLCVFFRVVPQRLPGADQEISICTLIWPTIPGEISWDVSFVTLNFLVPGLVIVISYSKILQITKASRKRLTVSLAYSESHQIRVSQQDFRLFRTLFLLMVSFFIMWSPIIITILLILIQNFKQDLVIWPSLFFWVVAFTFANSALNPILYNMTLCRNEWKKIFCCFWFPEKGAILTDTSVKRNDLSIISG

human LPA1 W210A mutant = human LPA1 W210A mutant (Homo sapiens, UniProt Q92633, W210A); assay: NanoBiT-G-protein dissociation assay, LPA1 W210A mutant; type: cell-based
Method in brief: as §1

human LPA1 = human LPA1 (Homo sapiens, UniProt Q92633); assay: NanoBiT-G-protein dissociation assay; type: cell-based
Method in brief: as §1

CNRs = assay: NanoBiT-G-protein dissociation assay for CNRs; type: cell-based, human
human LPA1 W271F mutant = human LPA1 W271F mutant (Homo sapiens, UniProt Q92633, W271F); assay: NanoBiT-G-protein dissociation assay, LPA1 W271F mutant; type: cell-based
Method in brief: as §1

Chain of human LPA1 (Q92633 whole entry): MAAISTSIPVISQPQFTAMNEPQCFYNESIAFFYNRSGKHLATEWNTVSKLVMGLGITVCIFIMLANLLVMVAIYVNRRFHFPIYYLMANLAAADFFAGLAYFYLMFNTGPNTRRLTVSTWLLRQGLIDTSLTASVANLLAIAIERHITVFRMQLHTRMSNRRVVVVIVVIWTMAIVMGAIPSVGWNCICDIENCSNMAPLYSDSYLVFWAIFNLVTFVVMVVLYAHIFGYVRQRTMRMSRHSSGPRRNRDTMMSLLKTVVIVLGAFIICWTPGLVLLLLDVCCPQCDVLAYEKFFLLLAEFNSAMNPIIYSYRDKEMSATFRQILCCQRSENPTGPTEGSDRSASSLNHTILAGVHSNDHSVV
Chain of human LPA1 L278A mutant (Q92633 whole entry L278A): as the sequence (Q92633 whole entry) above, with L278A counted along it
Chain of human LPA1 W210A mutant (Q92633 whole entry W210A): as the sequence (Q92633 whole entry) above, with W210A counted along it
Chain of human LPA1 W271F mutant (Q92633 whole entry W271F): as the sequence (Q92633 whole entry) above, with W271F counted along it

Question: Which results are given for `CCc1oc2c([C@H](CO)N(CC)CC)cccc2c1C` [CpY, (2R)-2-(diethylamino)-2-(2-ethyl-3-methyl-benzofuran-7-yl)ethanol]?
Answer: response of mutant compared with wild type (human LPA1 L278A mutant): reduced the activity; effect on receptor (FFAR4): no activity; response of mutant compared with wild type (human LPA1 W210A mutant): responsive; pEC50 (human LPA1; EC50, WT LPA1): 9.02; Emax relative to LPA (human LPA1; compared with LPA): 1.5 fold; agonistic activity (EC50) relative to LPA (human LPA1; compared with LPA): 20 fold; effect on receptor (CNRs): no activity; response of mutant compared with wild type (human LPA1 W271F mutant): reduction in response
